Results: ChEMBL document CHEMBL5696442, “Discovery of type II inhibitors of TGFβ-activated kinase 1 (TAK1) and mitogen-activated protein kinase kinase kinase kinase 2 (MAP4K2)” (J Med Chem, 2015)

What was measured:
[1] = biological target: Serine/threonine-protein kinase Nek7 (Homo sapiens) (UniProt Q8TDX7); assay: Inhibition of NEK7 Lys1 labeling site in human A-375 cells at 0.5 uM by KiNativ Profiling analysis relative to control; type: cell-based
[2] = biological target: Serine/threonine-protein kinase WNK1 (Homo sapiens) (UniProt Q9H4A3); assay: Inhibition of Wnk1 Lys2 labeling site in human A-375 cells at 0.5 uM by KiNativ Profiling analysis relative to control; type: cell-based
Serine/threonine-protein kinase WNK1 (Homo sapiens), sequence (Q9H4A3 whole entry, looked up): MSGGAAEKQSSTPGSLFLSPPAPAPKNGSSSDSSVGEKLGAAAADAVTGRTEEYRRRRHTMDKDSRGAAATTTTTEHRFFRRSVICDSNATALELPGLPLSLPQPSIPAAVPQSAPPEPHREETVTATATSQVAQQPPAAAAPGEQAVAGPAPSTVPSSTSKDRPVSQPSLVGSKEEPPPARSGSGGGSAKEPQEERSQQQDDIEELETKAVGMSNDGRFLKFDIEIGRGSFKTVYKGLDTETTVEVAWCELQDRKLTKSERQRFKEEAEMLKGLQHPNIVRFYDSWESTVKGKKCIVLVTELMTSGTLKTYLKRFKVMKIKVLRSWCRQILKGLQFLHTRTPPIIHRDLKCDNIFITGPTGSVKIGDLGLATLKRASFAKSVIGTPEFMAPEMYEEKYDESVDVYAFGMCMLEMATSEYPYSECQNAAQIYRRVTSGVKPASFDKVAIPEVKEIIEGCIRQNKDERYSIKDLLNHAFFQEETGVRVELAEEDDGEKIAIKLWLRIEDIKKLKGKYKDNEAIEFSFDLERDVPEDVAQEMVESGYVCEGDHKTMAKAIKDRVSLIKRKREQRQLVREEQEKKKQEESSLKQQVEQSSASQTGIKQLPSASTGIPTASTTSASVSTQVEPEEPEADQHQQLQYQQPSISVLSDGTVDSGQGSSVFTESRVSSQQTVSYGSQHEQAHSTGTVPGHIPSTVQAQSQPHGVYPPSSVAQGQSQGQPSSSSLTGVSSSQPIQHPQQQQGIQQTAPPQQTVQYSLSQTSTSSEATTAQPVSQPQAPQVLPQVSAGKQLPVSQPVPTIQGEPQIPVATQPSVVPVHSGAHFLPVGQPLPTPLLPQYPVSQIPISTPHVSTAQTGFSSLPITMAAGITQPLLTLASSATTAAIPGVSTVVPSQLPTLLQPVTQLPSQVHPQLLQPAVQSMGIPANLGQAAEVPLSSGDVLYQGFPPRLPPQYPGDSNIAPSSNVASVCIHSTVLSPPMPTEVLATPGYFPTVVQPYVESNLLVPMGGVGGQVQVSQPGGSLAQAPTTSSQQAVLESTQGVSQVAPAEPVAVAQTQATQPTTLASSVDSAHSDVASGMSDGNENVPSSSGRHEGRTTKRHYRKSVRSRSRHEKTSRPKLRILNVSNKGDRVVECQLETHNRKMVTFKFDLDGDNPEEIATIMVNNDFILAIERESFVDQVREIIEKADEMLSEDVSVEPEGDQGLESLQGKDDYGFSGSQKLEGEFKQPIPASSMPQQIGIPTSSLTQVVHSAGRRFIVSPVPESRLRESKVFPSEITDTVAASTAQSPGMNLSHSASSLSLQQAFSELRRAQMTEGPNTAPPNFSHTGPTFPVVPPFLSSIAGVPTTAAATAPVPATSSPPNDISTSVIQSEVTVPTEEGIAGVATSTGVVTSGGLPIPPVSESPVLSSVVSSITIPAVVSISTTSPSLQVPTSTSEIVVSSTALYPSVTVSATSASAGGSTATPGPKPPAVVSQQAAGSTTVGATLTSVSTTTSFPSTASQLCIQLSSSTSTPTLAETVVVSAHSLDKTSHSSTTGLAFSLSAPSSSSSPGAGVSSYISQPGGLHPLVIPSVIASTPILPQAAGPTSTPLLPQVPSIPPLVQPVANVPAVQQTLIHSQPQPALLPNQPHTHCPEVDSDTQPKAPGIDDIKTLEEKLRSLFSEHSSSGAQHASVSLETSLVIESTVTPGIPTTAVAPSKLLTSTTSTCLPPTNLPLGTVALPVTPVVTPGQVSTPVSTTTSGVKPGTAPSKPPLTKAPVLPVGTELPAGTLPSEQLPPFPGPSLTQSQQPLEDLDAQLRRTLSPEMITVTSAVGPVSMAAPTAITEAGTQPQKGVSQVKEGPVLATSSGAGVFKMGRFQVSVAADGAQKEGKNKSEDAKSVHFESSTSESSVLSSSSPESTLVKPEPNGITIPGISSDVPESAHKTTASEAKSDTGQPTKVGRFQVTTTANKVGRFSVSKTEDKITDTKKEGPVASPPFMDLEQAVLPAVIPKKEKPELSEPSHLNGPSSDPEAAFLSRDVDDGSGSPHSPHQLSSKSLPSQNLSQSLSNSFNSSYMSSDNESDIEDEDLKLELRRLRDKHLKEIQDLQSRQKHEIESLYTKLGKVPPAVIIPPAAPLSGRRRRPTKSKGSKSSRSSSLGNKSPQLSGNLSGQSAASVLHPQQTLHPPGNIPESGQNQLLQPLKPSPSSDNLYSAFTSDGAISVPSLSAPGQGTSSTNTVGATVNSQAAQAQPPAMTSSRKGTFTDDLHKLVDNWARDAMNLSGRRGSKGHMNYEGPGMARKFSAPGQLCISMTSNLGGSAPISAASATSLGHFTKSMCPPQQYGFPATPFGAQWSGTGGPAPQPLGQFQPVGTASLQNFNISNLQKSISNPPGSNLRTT

[3] = biological target: Mitogen-activated protein kinase 8 (Homo sapiens, UniProt P45983); assay: Inhibition of JNK1 Lys2 labeling site in human A-375 cells at 5 uM by KiNativ Profiling analysis relative to control; type: cell-based
Mitogen-activated protein kinase 8, sequence (P45983 whole entry): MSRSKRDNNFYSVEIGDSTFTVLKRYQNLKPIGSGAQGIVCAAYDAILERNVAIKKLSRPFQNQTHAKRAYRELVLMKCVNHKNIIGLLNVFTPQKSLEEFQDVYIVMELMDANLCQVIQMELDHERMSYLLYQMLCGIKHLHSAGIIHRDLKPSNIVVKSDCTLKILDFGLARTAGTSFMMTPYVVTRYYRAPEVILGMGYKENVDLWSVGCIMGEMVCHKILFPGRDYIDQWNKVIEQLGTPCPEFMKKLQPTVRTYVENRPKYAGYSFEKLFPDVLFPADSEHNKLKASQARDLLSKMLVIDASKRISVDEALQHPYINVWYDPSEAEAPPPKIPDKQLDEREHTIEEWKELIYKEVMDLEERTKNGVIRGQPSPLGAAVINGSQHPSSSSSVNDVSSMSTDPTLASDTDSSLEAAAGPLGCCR

[4] = biological target: T1, Serine/threonine-protein kinase NLK (Homo sapiens) (UniProt Q9UBE8); assay: Inhibition of NLK Lys2 labeling site in human A-375 cells at 0.5 uM by KiNativ Profiling analysis relative to control; type: cell-based
T1 sequence (whole entry): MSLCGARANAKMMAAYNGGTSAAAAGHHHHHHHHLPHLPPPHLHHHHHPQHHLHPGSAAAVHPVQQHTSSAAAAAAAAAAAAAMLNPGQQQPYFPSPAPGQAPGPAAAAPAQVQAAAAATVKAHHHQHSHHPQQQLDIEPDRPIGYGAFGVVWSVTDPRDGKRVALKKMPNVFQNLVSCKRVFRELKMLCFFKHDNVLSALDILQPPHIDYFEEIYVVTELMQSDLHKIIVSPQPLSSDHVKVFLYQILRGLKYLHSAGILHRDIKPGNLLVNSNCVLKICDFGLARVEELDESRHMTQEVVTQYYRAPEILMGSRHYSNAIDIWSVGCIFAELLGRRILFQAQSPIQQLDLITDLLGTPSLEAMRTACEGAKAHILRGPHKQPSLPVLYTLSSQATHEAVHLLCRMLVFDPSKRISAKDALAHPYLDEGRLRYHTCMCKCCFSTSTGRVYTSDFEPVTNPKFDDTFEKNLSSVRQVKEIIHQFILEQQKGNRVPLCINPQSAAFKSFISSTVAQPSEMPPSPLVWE

[5] = biological target: Tyrosine-protein kinase receptor UFO (Homo sapiens) (UniProt P30530); assay: Inhibition of AXL ACT labeling site in human A-375 cells at 0.05 uM by KiNativ Profiling analysis relative to control; type: cell-based
[6] = biological target: Serine/threonine-protein kinase Nek6 (Homo sapiens) (UniProt Q9HC98); assay: Inhibition of NEK6 Lys2 labeling site in human A-375 cells at 0.5 uM by KiNativ Profiling analysis relative to control; type: cell-based
Serine/threonine-protein kinase Nek6 (Homo sapiens), sequence (Q9HC98 whole entry): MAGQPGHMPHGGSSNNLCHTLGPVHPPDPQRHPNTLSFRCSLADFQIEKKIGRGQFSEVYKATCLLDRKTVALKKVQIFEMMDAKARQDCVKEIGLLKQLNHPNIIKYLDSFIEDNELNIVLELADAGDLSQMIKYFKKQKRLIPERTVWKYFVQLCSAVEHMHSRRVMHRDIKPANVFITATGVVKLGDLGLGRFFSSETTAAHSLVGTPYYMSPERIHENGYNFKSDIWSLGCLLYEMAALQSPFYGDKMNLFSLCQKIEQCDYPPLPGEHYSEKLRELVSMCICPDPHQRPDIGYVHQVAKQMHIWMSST

[7] = biological target: Tyrosine-protein kinase Fyn (Homo sapiens) (UniProt P06241); assay: Inhibition of FYN ACT labeling site in human A-375 cells at 0.5 uM by KiNativ Profiling analysis relative to control; type: cell-based
[8] = biological target: DNA-PK/Ku70/Ku85 (Homo sapiens) (UniProt P78527+P12956+P13010); assay: Inhibition of DNAPK ATP labeling site harbouring KGGSWIQEINVAEK in human A-375 cells at 0.5 uM by KiNativ Profiling analysis relative to control; type: cell-based
Procedure, shortened: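 Live A375 melanoma cells were treated with compound at 0.5 or 5 μM, then lysed. Lysates were labeled with a lysine-reactive ATP or ADP-biotin probe. The read-out was protection of each kinase probe-labeling site from labeling, relative to control.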

[9] = biological target: Dual specificity mitogen-activated protein kinase kinase 2 (Homo sapiens) (UniProt P36507); assay: Inhibition of MAP2K2 Lys1 labeling site in human A-375 cells at 0.5 uM by KiNativ Profiling analysis relative to control; type: cell-based
[10] = biological target: T2, Aurora kinase C (Homo sapiens) (UniProt Q9UQB9); assay: Inhibition of AurC ATP Loop labeling site in human A-375 cells at 5 uM by KiNativ Profiling analysis relative to control; type: cell-based
T2 sequence (whole entry): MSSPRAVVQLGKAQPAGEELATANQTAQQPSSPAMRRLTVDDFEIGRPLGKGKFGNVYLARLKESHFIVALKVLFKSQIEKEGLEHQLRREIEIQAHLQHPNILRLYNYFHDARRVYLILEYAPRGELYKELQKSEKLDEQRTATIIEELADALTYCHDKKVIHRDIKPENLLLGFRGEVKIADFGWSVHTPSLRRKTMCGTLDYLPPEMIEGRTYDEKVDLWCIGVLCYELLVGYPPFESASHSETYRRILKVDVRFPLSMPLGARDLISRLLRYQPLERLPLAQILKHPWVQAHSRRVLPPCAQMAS
Procedure, shortened: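 Live A375 melanoma cells were treated with compound at 5 or 0.5 μM, then lysed. The lysates were labeled with a lysine-reactive ATP or ADP-biotin probe. Kinase protection from probe labeling was measured by KiNativ.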

[11] = biological target: T3, Mitogen-activated protein kinase kinase kinase 3 (Homo sapiens) (UniProt Q99759); assay: Inhibition of MAP3K3 Lys1 labeling site in human A-375 cells at 0.5 uM by KiNativ Profiling analysis relative to control; type: cell-based
T3 sequence (whole entry): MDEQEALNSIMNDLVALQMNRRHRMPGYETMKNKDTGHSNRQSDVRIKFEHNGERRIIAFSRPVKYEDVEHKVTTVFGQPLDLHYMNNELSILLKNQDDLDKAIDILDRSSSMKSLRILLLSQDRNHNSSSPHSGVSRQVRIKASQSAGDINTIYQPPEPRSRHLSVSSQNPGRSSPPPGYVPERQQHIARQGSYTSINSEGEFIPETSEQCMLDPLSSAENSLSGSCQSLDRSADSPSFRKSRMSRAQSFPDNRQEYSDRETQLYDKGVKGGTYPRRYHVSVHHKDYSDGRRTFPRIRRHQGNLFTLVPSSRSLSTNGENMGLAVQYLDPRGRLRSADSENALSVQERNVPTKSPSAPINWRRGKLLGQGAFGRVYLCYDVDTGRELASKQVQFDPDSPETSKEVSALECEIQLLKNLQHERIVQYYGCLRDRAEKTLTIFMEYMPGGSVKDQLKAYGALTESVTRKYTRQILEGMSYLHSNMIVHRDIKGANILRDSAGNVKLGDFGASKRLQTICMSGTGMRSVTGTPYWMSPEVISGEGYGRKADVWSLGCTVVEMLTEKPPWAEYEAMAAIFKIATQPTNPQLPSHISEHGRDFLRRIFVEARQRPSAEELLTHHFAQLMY

[12] = biological target: Tyrosine-protein kinase Fer (Homo sapiens, UniProt P16591); assay: Inhibition of FER Lys1 labeling site in human A-375 cells at 0.5 uM by KiNativ Profiling analysis relative to control; type: cell-based
Tyrosine-protein kinase Fer, sequence (P16591 whole entry, looked up): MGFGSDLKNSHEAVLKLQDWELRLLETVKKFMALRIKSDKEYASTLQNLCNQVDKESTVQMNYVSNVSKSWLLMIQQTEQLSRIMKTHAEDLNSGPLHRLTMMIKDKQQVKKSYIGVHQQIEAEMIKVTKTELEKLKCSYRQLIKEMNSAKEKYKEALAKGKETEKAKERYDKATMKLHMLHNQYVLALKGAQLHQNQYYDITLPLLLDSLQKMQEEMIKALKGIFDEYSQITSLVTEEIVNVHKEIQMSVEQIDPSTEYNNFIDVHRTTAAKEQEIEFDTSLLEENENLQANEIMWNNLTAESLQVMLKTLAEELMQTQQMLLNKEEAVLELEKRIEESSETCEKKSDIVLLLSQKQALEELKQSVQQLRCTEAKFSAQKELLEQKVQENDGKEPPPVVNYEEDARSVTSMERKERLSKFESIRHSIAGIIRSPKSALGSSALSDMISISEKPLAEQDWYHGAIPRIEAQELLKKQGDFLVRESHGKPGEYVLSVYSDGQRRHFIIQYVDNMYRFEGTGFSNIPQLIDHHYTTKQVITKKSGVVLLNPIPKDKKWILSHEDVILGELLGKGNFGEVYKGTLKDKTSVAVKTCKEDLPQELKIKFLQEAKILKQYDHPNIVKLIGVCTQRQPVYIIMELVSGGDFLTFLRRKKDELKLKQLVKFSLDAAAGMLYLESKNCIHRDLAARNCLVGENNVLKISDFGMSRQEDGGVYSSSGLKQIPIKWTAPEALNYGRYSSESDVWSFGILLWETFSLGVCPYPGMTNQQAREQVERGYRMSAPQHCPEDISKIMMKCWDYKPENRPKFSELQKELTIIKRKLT

[13] = biological target: Mitogen-activated protein kinase 14 (Homo sapiens, UniProt Q16539); assay: Inhibition of p38 alpha Lys2 labeling site in human A-375 cells at 0.05 uM by KiNativ Profiling analysis relative to control; type: cell-based
Mitogen-activated protein kinase 14, sequence (Q16539 whole entry): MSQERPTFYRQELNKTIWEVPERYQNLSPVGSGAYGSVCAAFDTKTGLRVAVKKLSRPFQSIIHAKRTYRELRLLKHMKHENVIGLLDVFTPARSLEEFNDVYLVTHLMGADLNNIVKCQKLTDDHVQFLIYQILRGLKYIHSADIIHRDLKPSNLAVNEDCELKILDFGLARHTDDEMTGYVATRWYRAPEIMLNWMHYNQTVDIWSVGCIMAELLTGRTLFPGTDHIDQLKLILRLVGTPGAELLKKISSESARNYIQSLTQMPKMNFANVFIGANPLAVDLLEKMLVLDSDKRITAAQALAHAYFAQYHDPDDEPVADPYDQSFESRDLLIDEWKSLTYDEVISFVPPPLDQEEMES

[14] = biological target: Mitogen-activated protein kinase 10 (Homo sapiens, UniProt P53779); assay: Inhibition of JNK3 Lys2 labeling site in human Huh-7 cell lysate at 1 uM by KiNativ Profiling analysis relative to control; type: subcellular
Mitogen-activated protein kinase 10, sequence (P53779 whole entry): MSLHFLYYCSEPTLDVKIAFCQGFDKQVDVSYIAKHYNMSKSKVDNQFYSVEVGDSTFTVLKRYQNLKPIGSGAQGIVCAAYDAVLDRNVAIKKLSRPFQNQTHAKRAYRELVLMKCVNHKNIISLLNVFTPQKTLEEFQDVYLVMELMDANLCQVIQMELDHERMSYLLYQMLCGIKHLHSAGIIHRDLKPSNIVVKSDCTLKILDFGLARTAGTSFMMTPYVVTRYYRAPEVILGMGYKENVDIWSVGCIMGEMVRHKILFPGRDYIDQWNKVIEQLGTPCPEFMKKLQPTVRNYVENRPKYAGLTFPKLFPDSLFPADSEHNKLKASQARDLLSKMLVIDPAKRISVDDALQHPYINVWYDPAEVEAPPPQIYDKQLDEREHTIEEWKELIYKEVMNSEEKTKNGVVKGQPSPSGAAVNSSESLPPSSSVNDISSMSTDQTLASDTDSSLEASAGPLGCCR

Serine/threonine-protein kinase Nek7 (Homo sapiens), sequence (Q8TDX7 whole entry, looked up): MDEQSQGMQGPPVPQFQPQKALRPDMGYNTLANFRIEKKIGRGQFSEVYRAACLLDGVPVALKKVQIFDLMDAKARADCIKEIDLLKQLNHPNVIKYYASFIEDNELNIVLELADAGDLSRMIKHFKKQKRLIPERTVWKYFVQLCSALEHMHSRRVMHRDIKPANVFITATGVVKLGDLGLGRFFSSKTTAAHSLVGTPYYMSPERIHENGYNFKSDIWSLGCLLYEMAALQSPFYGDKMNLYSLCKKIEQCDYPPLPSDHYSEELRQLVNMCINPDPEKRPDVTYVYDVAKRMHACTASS

SMILES: CCN1CCN(Cc2ccc(NC(=O)c3ccc(C)c(Oc4ccnc5[nH]ccc45)c3)cc2C(F)(F)F)CC1
- inhibition [1]: -0.5%
- inhibition [2]: -3%
- inhibition [3]: 90.3%
- inhibition [4]: 3.1%
- inhibition [5]: 12.4%
- inhibition [6]: 7.8%
- inhibition [7]: 36.5%
- inhibition [8]: 34%
- inhibition [9]: -3.5%
- inhibition [10]: 31.4%
- inhibition [11]: 42%
- inhibition [12]: 87%
- inhibition [13]: 4.2%

SMILES: CNc1cc(Oc2cc(C(=O)Nc3cc(-n4cnc(C)c4)cc(C(F)(F)F)c3)ccc2C)ncn1
- inhibition [14]: 18.4%

SMILES: CNc1cc(Oc2cc(C(=O)Nc3cc(N4CCN(C)CC4)cc(C(F)(F)F)c3)ccc2C)ncn1
- inhibition [14]: 7%

SMILES: CCN1CCN(Cc2ccc(NC(=O)c3ccc(C)c(/C=C/c4cnc5[nH]ccc5c4OC)c3)cc2C(F)(F)F)CC1
- inhibition [1]: 7.8%
- inhibition [2]: 7.9%
- inhibition [3]: 76.9%
- inhibition [4]: 27.3%
- inhibition [5]: 10.1%
- inhibition [6]: 10.7%
- inhibition [7]: 72.6%
- inhibition [8]: 17.8%
- inhibition [9]: 4.4%
- inhibition [10]: 48.5%
- inhibition [11]: 33.4%
- inhibition [12]: 30%
- inhibition [13]: 59.4%
